# Measurements from ChEMBL document CHEMBL5236609, “Optimization of 1,2,4-Triazole-3-thiones toward Broad-Spectrum Metallo-β-lactamase Inhibitors Showing Potent Synergistic Activity on VIM- and NDM-1-Producing Clinical Isolates” (J Med Chem, 2022).
# pKi: −log10 of the molar value.
# Columns and labels:
# [1] = Inhibition of bacterial VIM-4 (unknown origin) expressed in Escherichia coli EXPRESS BL21(DE3) assessed as inhibition constant by measuring rate of substrate hydrolysis by UV-visible spectrophotometry; parameters: species or system Bacteria
# How it was run: (§1)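 Reporter-substrate assay with purified MBL (1–70 nM final) in 50 mM HEPES pH 7.5 at 30 °C. […] Inhibitor 0.5–1000 μM final. Ki derived from the v0/vi vs [I] slope assuming competitive inhibition, or from a Dixon plot. Ki given when inhibition >70%, otherwise % inhibition at 100 μM. Triplicate.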
# [2] = test system: Bacteria; assay: Inhibition of bacterial VIM-1 (unknown origin) expressed in Escherichia coli EXPRESS BL21(DE3) assessed as inhibition constant by measuring rate of substrate hydrolysis at 100 uM by UV-visible spectrophotometry relative to control; how it was run: as §1
# [3] = test system: Bacteria; assay: Inhibition of bacterial VIM-2 (unknown origin) expressed in Escherichia coli EXPRESS BL21(DE3) assessed as inhibition constant by measuring rate of substrate hydrolysis at 100 uM by UV-visible spectrophotometry relative to control; how it was run: as §1
# [4] = test system: Bacteria; assay: Inhibition of bacterial NDM-1 (unknown origin) expressed in Escherichia coli EXPRESS BL21(DE3) assessed as inhibition constant by measuring rate of substrate hydrolysis at 100 uM by UV-visible spectrophotometry relative to control; how it was run: as §1
# [5] = test system: Bacteria; assay: Inhibition of bacterial IMP-1 (unknown origin) expressed in Escherichia coli EXPRESS BL21(DE3) assessed as inhibition constant by measuring rate of substrate hydrolysis at 100 uM by UV-visible spectrophotometry relative to control; how it was run: as §1
# [6] = Inhibition of bacterial VIM-1 (unknown origin) expressed in Escherichia coli EXPRESS BL21(DE3) assessed as inhibition constant by measuring rate of substrate hydrolysis by UV-visible spectrophotometry; parameters: species or system Bacteria; how it was run: as §1
# [7] = test system: Bacteria; assay: Inhibition of bacterial VIM-4 (unknown origin) expressed in Escherichia coli EXPRESS BL21(DE3) assessed as inhibition constant by measuring rate of substrate hydrolysis at 100 uM by UV-visible spectrophotometry relative to control; how it was run: as §1
# [8] = Inhibition of bacterial VIM-2 (unknown origin) expressed in Escherichia coli EXPRESS BL21(DE3) assessed as inhibition constant by measuring rate of substrate hydrolysis by UV-visible spectrophotometry; parameters: species or system Bacteria; how it was run: as §1
# [9] = test system: Klebsiella pneumoniae; assay: Antimicrobial activity against blaVIM-1-producing multidrug-resistant Klebsiella pneumoniae K47-25 clinical isolate assessed as meropenem MIC at 32 ug/ml by broth microdilution method (reference value: […] ug/ml); format: functional; settings: dose 32 µg/ml
# How it was run: (§2)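 Inoculum was 5×10^4 CFU/well. Each inhibitor was present at a fixed 32 μg/mL, and MICs were also taken without inhibitor.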
# [10] = test system: Klebsiella pneumoniae; assay: Antimicrobial activity against blaVIM-4-producing multidrug-resistant Klebsiella pneumoniae VA-416/02 clinical isolate assessed as meropenem MIC at 32 ug/ml by broth microdilution method (reference value: […] ug/ml); format: functional; settings: dose 32 µg/ml; how it was run: as §2
# [11] = test system: Pseudomonas aeruginosa; assay: Antimicrobial activity against blaVIM-2-producing multidrug-resistant Pseudomonas aeruginosa VA-182/00 clinical isolate assessed as meropenem MIC at 32 ug/ml by broth microdilution method (reference value: 128 ug/ml); format: functional; settings: dose 32 µg/ml; how it was run: as §2
# [12] = test system: Escherichia coli; assay: Antimicrobial activity against blaNDM-1-producing multidrug-resistant Escherichia coli SI-004 clinical isolate assessed as meropenem MIC at 32 ug/ml by broth microdilution method (reference value: 64 ug/ml)
# [13] = Inhibition of bacterial NDM-1 (unknown origin) expressed in Escherichia coli EXPRESS BL21(DE3) assessed as inhibition constant by measuring rate of substrate hydrolysis by UV-visible spectrophotometry; parameters: species or system Bacteria; how it was run: as §1
SMILES,pKi [1],inhibition [2] [%],inhibition [3] [%],inhibition [4] [%],inhibition [5] [%],pKi [6],inhibition [7] [%],pKi [8],MIC [9] [µg/mL],MIC [10] [µg/mL],MIC [11] [µg/mL],MIC [12] [µg/mL],pKi [13]
O=C(O)[C@H](CCCn1c(-c2ccccc2)n[nH]c1=S)NCc1cncs1,5.47,60,58,< 30,< 30,–,–,–,–,–,–,–,–
O=C(O)[C@H](CCCn1c(-c2ccccc2)n[nH]c1=S)NCc1cc[nH]c1,–,–,< 30,< 30,< 30,5.30,32,–,–,–,–,–,–
Cn1cncc1CN(Cc1c[nH]cn1)[C@@H](CCCn1c(-c2ccccc2)n[nH]c1=S)C(=O)O,5.42,–,–,66,50,5.36,–,5.49,2,4,128,32,–
O=C(O)[C@H](CCCn1c(-c2ccccc2)n[nH]c1=S)NCc1c[nH]c2ccccc12,–,–,< 30,< 30,< 30,–,< 30,–,–,–,–,–,–
O=C(O)[C@H](CCCn1c(-c2ccccc2)n[nH]c1=S)N(Cc1ccccc1)Cc1ccccc1,–,38,63,32,< 30,–,64,–,2,4,128,64,–
O=C(O)[C@H](CCCn1c(-c2cccc(-c3ccccc3)c2)n[nH]c1=S)N(Cc1c[nH]cn1)Cc1c[nH]cn1,7.15,–,–,–,69,6.89,–,7.05,0.03,0.03,8,0.06,7.89
O=C(O)[C@H](CCCn1c(-c2ccccc2)n[nH]c1=S)N(Cc1cscn1)Cc1cscn1,5.70,–,–,–,48,5.62,–,5.60,1,1,128,32,5.19
O=C(O)[C@H](CCCn1c(C2CCCCC2)n[nH]c1=S)N(Cc1c[nH]cn1)Cc1c[nH]cn1,7.05,–,–,–,48,6.55,–,6.96,0.06,0.12,8,0.06,8.46
Cc1ccc(C(C)N[C@@H](CCCn2c(-c3ccccc3)n[nH]c2=S)C(=O)O)cc1 (some centres not stated),–,–,36,< 30,< 30,4.97,< 30,–,–,–,–,–,–
O=C(O)[C@H](CCCn1c(-c2ccccc2)n[nH]c1=S)NCc1ccccn1,–,< 30,44,–,34,–,< 30,–,–,–,–,–,5.70
O=C(O)[C@H](CCCn1c(-c2ccccc2)n[nH]c1=S)NCc1cscn1,–,55,< 30,< 30,47,–,43,–,–,–,–,–,–
O=C(O)[C@H](CCCn1c(-c2ccccc2)n[nH]c1=S)N(Cc1c[nH]cn1)Cc1cscn1,6.46,–,–,–,59,6.09,–,6.46,0.12,0.06,16,4,7.52
O=C(O)[C@H](CCCn1c(-c2ccccc2)n[nH]c1=S)NCc1ccccc1,–,–,< 30,< 30,< 30,–,< 30,–,–,–,–,–,–
O=C(O)[C@H](CCCn1c(Cc2ccccc2)n[nH]c1=S)N(Cc1c[nH]cn1)Cc1c[nH]cn1,6.92,–,–,–,54,6.92,–,6.39,0.03,0.03,8,0.06,7.05
O=C(O)[C@H](CCCn1c(-c2ccccc2)n[nH]c1=S)N(Cc1c[nH]cn1)Cc1ncc[nH]1,6.46,–,–,–,49,6.35,–,5.48,0.06,0.06,8,0.06,5.57
O=C(O)[C@H](CCCCn1c(-c2ccccc2)n[nH]c1=S)NCc1c[nH]cn1,–,–,39,–,44,5.74,< 30,–,–,–,–,–,5.40

SMILES,pKi [1],inhibition [2] [%],inhibition [3] [%],inhibition [4] [%],inhibition [5] [%],pKi [6],inhibition [7] [%],pKi [8],MIC [9] [µg/mL],MIC [10] [µg/mL],MIC [11] [µg/mL],MIC [12] [µg/mL],pKi [13]
O=C(O)[C@H](CCCn1c(-c2ccccc2)n[nH]c1=S)N(Cc1cn[nH]c1)Cc1c[nH]cn1,5.70,–,53,37,34,5.34,–,–,–,–,–,–,–
O=C(O)[C@H](CCCn1c(-c2ccccc2)n[nH]c1=S)N(Cc1c[nH]cn1)Cc1cncs1,6.11,–,–,–,39,5.60,–,5.96,1,2,128,32,4.88
Cc1[nH]cnc1CN[C@@H](CCCn1c(-c2ccccc2)n[nH]c1=S)C(=O)O,–,51,< 30,< 30,< 30,–,< 30,–,–,–,–,–,–
CC(C)(C)OC(=O)NCCCCn1c(-c2ccccc2)n[nH]c1=S,5.51,–,53,42,< 30,6.12,–,–,–,–,–,–,–
O=C(O)[C@H](CCCn1c(-c2ccccc2)n[nH]c1=S)NCc1cccnc1,–,48,47,< 30,< 30,–,< 30,–,–,–,–,–,–
COc1cccc(CN(Cc2cccc(OC)c2OC)[C@@H](CCCn2c(-c3ccccc3)n[nH]c2=S)C(=O)O)c1OC,6.44,–,–,43,< 30,5.70,–,6.12,2,4,128,64,–
O=C(O)[C@H](CCCn1c(-c2ccccc2)n[nH]c1=S)N(Cc1ncc[nH]1)Cc1ncc[nH]1,6.18,–,–,–,61,6.16,–,6.05,–,–,–,–,7.70
O=C(O)[C@H](CCCn1c(-c2ccccc2)n[nH]c1=S)N(Cc1cccnc1)Cc1c[nH]cn1,5.77,–,–,–,< 30,5.28,–,5.74,4,1,128,64,4.46
O=C(O)[C@H](CCCn1c(-c2ccccc2)n[nH]c1=S)N(Cc1cnccn1)Cc1c[nH]cn1,5.72,–,–,–,43,5.48,–,5.62,4,1,128,8,6.05
O=C(O)[C@H](CCCn1c(-c2ccccc2)n[nH]c1=S)N(Cc1cnccn1)Cc1cnccn1,6.20,–,–,–,51,5.60,–,5.92,4,2,128,32,4.75
O=C(O)[C@H](CCCn1c(-c2ccccc2)n[nH]c1=S)N(Cc1cn[nH]c1)Cc1cn[nH]c1,6.54,–,–,< 30,< 30,5.43,–,5.60,2,1,128,64,–
S=c1[nH]nc(-c2ccccc2)n1CCCCN(Cc1c[nH]cn1)Cc1c[nH]cn1,6.05,–,–,–,34,6.07,–,5.82,4,1,128,32,5.04
O=C(O)[C@H](CCCn1c(-c2ccccc2)n[nH]c1=S)NCc1cccc(O)c1O,5.38,–,57,37,32,5.09,–,–,–,–,–,–,–
Cn1cncc1CN[C@@H](CCCn1c(-c2ccccc2)n[nH]c1=S)C(=O)O,–,–,47,38,< 30,5.02,< 30,–,–,–,–,–,–
O=C(O)[C@H](CCCn1c(-c2ccccc2)n[nH]c1=S)N(Cc1ccccc1)Cc1c[nH]cn1,6.00,–,–,60,45,5.39,–,5.68,2,2,128,32,–
